OX1R antag-1 – OX1R (human) antagonism; OX1R-expressing cells, FRET antagonist read-out; AID 485270; O43613; hit rate 1.8% among 330,000; inhibition, % at 6.6 µM; in the data active means inhibition mostly above about 38%, no sharp cut-off; inactive means mostly below about 40%;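 further: 0% = agonist challenge alone and 100% = reference antagonist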
Target sequence (O43613 whole entry, looked up): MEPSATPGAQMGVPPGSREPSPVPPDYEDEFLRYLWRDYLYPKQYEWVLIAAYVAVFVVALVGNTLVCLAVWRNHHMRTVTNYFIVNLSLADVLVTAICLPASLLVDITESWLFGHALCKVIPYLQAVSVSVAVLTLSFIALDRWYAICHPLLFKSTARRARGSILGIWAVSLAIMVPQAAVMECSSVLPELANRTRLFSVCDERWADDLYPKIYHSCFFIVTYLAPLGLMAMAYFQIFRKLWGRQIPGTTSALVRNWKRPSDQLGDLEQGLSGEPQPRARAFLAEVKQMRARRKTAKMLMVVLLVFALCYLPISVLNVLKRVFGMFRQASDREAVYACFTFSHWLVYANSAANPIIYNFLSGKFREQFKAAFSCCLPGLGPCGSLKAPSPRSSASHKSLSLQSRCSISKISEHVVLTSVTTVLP
CHO parental Ca – counter-screen for OX1R antagonists: effect in parental CHO cells; parental CHO-K1, ATP-induced calcium, Fluo-8 fluorescence; inhibition, % at 5.6 µM; hit rate 0.63% among 330,000; AID 463079;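 active means inhibition above that plate's mean sample inhibition plus 3 SD, cut at about 26% in these data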;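 further: 0% = ATP-challenged DMSO wells and 100% = DMSO wells without ATP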
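Test system: untransfected parental CHO cell line; also added: ATP stimulus; dosing: 5.6 µM, single dose; signal: calcium-sensitive Fluo-8 fluorescence; measure: percent inhibition of ATP-evoked calcium rise, normalized to controls; benchmarks: low control ATP plus DMSO, high control DMSO only; replication: one well per compound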
CHO-K1 Ca antag – M1 antagonist counterscreen hit in parental CHO-K1 cells; hit rate 0.6% among 360,000; inhibition, % at 3 µM; ATP-induced calcium, Fluo-8 fluorescence;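 active means inhibition above a per-plate cutoff, the plate's mean sample inhibition plus 3 SD, cut at about 24% in these data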;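 further: 0% = DMSO plus EC80 ATP and 100% = DMSO alone without ATP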
OX1R antag-2 – blocks the human orexin 1 receptor; hit rate 0.43% among 330,000; O43613; CHO/OX1R cells, Fluo-8 calcium fluorescence, orexin A; inhibition, % at 5 µM;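 active means inhibition above its plate's threshold, mean inhibition of all tested compounds on the plate plus 3 SD, cut at about 37% in these data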;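 further: 0% = orexin A challenge wells and 100% = SB-334867-A antagonist wells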
CHO-K1 Ca PAM – nonselective activator or artifact in parental CHO-K1 calcium assay. hit rate 0.02% among 360,000. ATP EC20, Fluo-8 calcium fluorescence; 0% at ATP EC20, 100% at ATP max. activation, % at 3 µM. AID 602247;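 active means activation above the run cutoff, the mean activation of all test compounds plus 3 SD, cut at about 40% in these data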;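 further: peak over basal fluorescence ratio in a 140 s read after ATP addition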
M1 ag parental – counter-screen for M1 agonists: effect in parental CHO-K1 cells | hit rate 0.48% among 360,000 | Fluo-8 calcium fluorescence; scaled to maximal ATP response, vehicle zero | activation, % at 3 µM | AID 602248; in the data active means activation above about 15%;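 further: untransfected CHO-K1 host cells lacking M1 receptor as counterscreen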
* hit, by the source's call; / = no result shown. The list is not random: actives were taken first. Their share in the collection is about 2.9%.

SMILES | OX1R antag-1 | CHO parental Ca | CHO-K1 Ca antag | OX1R antag-2 | CHO-K1 Ca PAM | M1 ag parental
COCC#Cc1cnc2c(c1)C(=O)N([C@H](C)CO)C[C@H](C)[C@@H](CN(C)S(=O)(=O)c1ccccc1)O2 | / | / | -11 | / | 11 | 0
Nc1ccccc1Nc1ccncc1[N+](=O)[O-] | 24 | -4 | -15 | -7 | 19 | 1
Cc1cc(NC(=O)CSc2ccnc(=O)[nH]2)no1 | 1 | -11 | -1 | -6 | -19 | 1
CC1Oc2ccccc2C=C1/C=N/NC(=O)c1ccccc1O (stereo not drawn) | 75* | -2 | -11 | 9 | 1 | 11
O=C(CSc1ccsc1[N+](=O)[O-])NC1CCCC1 | 39 | -12 | 26* | 4 | -14 | -1
CC1=C/C(=N\OC(=O)/C=C/c2ccccc2)C(C)=CC1=O | 10 | -4 | 28* | -12 | -4 | 0
O=S(=O)(Nc1cccc(-n2cnnn2)c1)c1cc(Br)ccc1Br | 16 | 2 | -11 | -1 | -4 | 4
O=C(NC(Cc1ccccc1)C(=O)NCCc1ccccn1)c1ccccc1 (stereo not drawn) | 14 | -3 | 3 | -41 | 20 | 1
Cc1ccc2oc(-c3cccc(NC(=O)c4ccccn4)c3)nc2c1 | 68* | -4 | -5 | -42 | 4 | 1
CCCn1c(C(C)Nc2nc(C)cs2)nc2cc(Cl)c(Cl)cc21 (stereo not drawn) | 14 | -39 | -2 | -34 | -13 | -1
COc1cc(C2N(C)C(=O)c3ccccc3N2C)ccc1O (stereo not drawn) | 8 | -8 | 0 | -21 | 6 | 17*
Cc1cccc(OCC(=O)NC(C)C(=O)N/N=C/c2c(OCc3ccccc3)ccc3ccccc23)c1 (stereo not drawn) | 43* | -6 | -10 | 2 | 14 | -1
NNc1ccc([N+](=O)[O-])c2[nH][nH]c(=O)c12 | / | / | -5 | / | 13 | 0
N#CC(C#N)=NNc1ccc([N+](=O)[O-])cc1 | 72* | -1 | 11 | 2 | -25 | 2
CC(=O)c1ccc(NC(=O)Cn2cnc(S(=O)(=O)N3CCCC3)c2)cc1 | 13 | 2 | -18 | 3 | -16 | 1
COC(=O)/C(C#N)=C1/C=Cc2ccccc2N1C | 60* | -4 | -10 | -34 | 14 | 0
CC(NC(=O)COc1ncnc2cc([N+](=O)[O-])ccc12)c1ccccc1 (stereo not drawn) | 64* | -5 | 20 | -14 | -12 | 1
CCCCCCc1cc2cc(C(=O)NC)c(=N)oc2cc1O | 53 | -11 | 8 | -16 | -3 | 1
Cc1ccc(OCCCC(=O)Nc2ccc(Cl)c(S(=O)(=O)N3CCOCC3)c2)cc1 | 2 | -8 | -7 | 23 | -13 | 7
CC1CCCC(C)N1C(=O)c1ccc(S(=O)(=O)NCc2ccco2)cc1 (stereo not drawn) | 26 | 19 | -6 | -31 | 19 | 19*
CCOC(=O)C1=C(Cn2cnc3ccccc32)NC(=O)NC1c1cc(C)ccc1C (stereo not drawn) | 39 | 95* | 3 | 79* | 16 | 4
Cc1ccc(C)c(S(=O)(=O)N2CCN(c3nc(-c4cccnc4)nc4ccccc34)CC2)c1 | 47* | -39 | -14 | 31 | 5 | 4
CC(O)(c1cccc(F)c1)c1nc(-c2ccc3ccccc3c2)cs1 (stereo not drawn) | / | / | -9 | / | 11 | 0
O=C(Cn1cnc2c(nnn2Cc2ccccc2F)c1=O)OCc1ccccc1 | 10 | 80* | 3 | 69* | -11 | 7
CCOc1ccc(CCNC(=O)COC(=O)c2oc3ccccc3c2COC)cc1OCC | 13 | -26 | -9 | -6 | 13 | 0
Nc1ccc(C(=O)OCCCc2nc3cc4ccccc4cc3[nH]2)cc1 | 41* | -10 | -3 | -12 | -4 | 2
O=C(CC1SC(N2CCCC2)=NC1=O)Nc1ccc(C(=O)N2CCN(c3cccc(Cl)c3)CC2)cc1 (stereo not drawn) | 17 | -8 | 10 | -8 | -23 | 0
COc1ccc(NC(=S)NC(NC(=O)c2cccc(C)c2)C(Cl)(Cl)Cl)c([N+](=O)[O-])c1 (stereo not drawn) | 61 | -9 | -4 | -13 | 10 | 3
N#C/C(=C\c1ccccn1)c1nc2ccccc2s1 | 12 | 45* | 34* | 57* | -12 | 34*
COc1ccc2cc3cc(C(=O)NCc4ccco4)oc3nc2c1 | 54* | -7 | -13 | -21 | -13 | 0

Screening data deposited in PubChem by The Scripps Research Institute Molecular Screening Center.
